Key:
[1] = Inhibition of WR99210-resistant form-A Plasmodium falciparum DHFR-TS I51N, C59R, N108S, L164I, D54N mutant expressed in Escherichia coli BL21(DE3)
Outline: (§1)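 The recombinant enzyme was expressed in E. coli BL21(DE3) and purified by methotrexate-Sepharose affinity chromatography. Each reaction was started by adding 0.008 to 0.01 U of enzyme in the presence of varying inhibitor amounts. DHFR activity was read on a microplate spectrophotometer, and IC50 was taken from the inhibition data.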

[2] = Inhibition of pyrimethamine-resistant form-1 Plasmodium falciparum N51I, C59R, S108N, I164L, D187A mutant expressed in Escherichia coli BL21(DE3) by Michaelis-Menten based competitive inhibition assay
[3] = Inhibition of WR99210-resistant form-1 Plasmodium falciparum I51N, C59R, N108S, I164L mutant expressed in Escherichia coli BL21(DE3) by Michaelis-Menten based competitive inhibition assay
[4] = Inhibition of WR99210-resistant form-2 Plasmodium falciparum N51I, C59R, N108S, I164L mutant expressed in Escherichia coli BL21(DE3) by Michaelis-Menten based competitive inhibition assay
[5] = Inhibition of WR99210-resistant form-3 Plasmodium falciparum N51I, C59R, N108T, I164L mutant expressed in Escherichia coli BL21(DE3) by Michaelis-Menten based competitive inhibition assay
[6] = Inhibition of Plasmodium falciparum DHFR QM template N51I, C59R, S108N, I164L mutant expressed in Escherichia coli BL21(DE3); outline: as §1
[7] = Inhibition of Plasmodium falciparum DHFR QM template N51I, C59R, S108N, I164L mutant expressed in Escherichia coli BL21(DE3) by Michaelis-Menten based competitive inhibition assay
[8] = Inhibition of WR99210-resistant form-2 Plasmodium falciparum N51I, C59R, N108S, I164L mutant expressed in Escherichia coli BL21(DE3); outline: as §1
[9] = Inhibition of WR99210-resistant form-1 Plasmodium falciparum I51N, C59R, N108S, I164L mutant expressed in Escherichia coli BL21(DE3); outline: as §1
[10] = Inhibition of pyrimethamine-resistant form-3 Plasmodium falciparum N51I, C59R, S108N, I164L, I150V, N182I, N201D mutant expressed in Escherichia coli BL21(DE3) by Michaelis-Menten based competitive inhibition assay
[11] = Inhibition of Plasmodium falciparum DHFR-TS QM template N51I, C59R, S108N, I164L mutant expressed in Escherichia coli BL21(DE3); outline: as §1
[12] = Inhibition of pyrimethamine-resistant form-3 Plasmodium falciparum N51I, C59R, S108N, I164L, I150V, N182I, N201D mutant expressed in Escherichia coli BL21(DE3); outline: as §1
[13] = Inhibition of Plasmodium falciparum DHFR-TS QM template N51I, C59R, S108N, I164L mutant expressed in Escherichia coli BL21(DE3) by Michaelis-Menten based competitive inhibition assay
[14] = Inhibition of pyrimethamine-resistant form-1 Plasmodium falciparum N51I, C59R, S108N, I164L, D187A mutant expressed in Escherichia coli BL21(DE3); outline: as §1
[15] = Inhibition of WR99210-resistant form-3 Plasmodium falciparum N51I, C59R, N108T, I164L mutant expressed in Escherichia coli BL21(DE3); outline: as §1
[16] = target: T1, Bifunctional dihydrofolate reductase-thymidylate synthase (Plasmodium falciparum (isolate 3D7), UniProt Q8I1R6, C59R/I164L/K96N/N51I/S108N); assay: Inhibition of pyrimethamine-resistant form-2 Plasmodium falciparum N51I, C59R, S108N, I164L, K96N mutant expressed in Escherichia coli BL21(DE3)
[17] = target: T1, Bifunctional dihydrofolate reductase-thymidylate synthase; assay: Inhibition of pyrimethamine-resistant form-2 Plasmodium falciparum N51I, C59R, S108N, I164L, K96N mutant expressed in Escherichia coli BL21(DE3) by Michaelis-Menten based competitive inhibition assay

T1 sequence (Q8I1R6 whole entry N51I/C59R/K96N/S108N/I164L): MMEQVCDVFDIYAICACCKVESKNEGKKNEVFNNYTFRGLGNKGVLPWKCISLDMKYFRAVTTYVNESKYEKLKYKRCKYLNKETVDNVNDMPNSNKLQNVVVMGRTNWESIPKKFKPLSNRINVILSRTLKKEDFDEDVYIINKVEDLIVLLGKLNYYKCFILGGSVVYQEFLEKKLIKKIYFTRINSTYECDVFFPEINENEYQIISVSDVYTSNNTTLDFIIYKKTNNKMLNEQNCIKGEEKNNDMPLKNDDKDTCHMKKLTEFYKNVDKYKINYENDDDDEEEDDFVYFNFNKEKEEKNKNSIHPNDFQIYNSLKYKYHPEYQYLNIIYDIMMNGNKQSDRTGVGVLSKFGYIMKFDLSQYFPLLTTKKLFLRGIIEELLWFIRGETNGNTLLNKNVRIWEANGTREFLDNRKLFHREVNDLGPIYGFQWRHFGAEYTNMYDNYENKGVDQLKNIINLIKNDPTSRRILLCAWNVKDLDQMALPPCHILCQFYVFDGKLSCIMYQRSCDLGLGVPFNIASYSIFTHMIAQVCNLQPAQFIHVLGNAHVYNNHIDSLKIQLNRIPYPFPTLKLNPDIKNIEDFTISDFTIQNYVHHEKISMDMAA

Row | SMILES | IC50 [1] | Ki [2] | Ki [3] | Ki [4] | Ki [5] | IC50 [6] | Ki [7] | IC50 [8] | IC50 [9] | Ki [10] | IC50 [11] | IC50 [12] | Ki [13] | IC50 [14] | IC50 [15] | IC50 [16] | Ki [17]
1 | CCc1nc(N)nc(N)c1-c1ccc(Cl)cc1 [PYRIMETHAMINE] | 7200 nM | 1.24 nM | 3.57 nM | 7.26 nM | 15.5 nM | 420 nM | 1.9 nM | 10 nM | 90 nM | 1.07 nM | 170 nM | 3470 nM | 2.1 nM | 870 nM | 1820 nM | – | –
2 | CC1(C)N=C(N)N=C(N)N1OCCCOc1cc(Cl)c(Cl)cc1Cl | 40000 nM | 514 nM | 8.09 nM | 17.6 nM | 72.4 nM | 50 nM | 859 nM | 60 nM | 200 nM | 147 nM | 160 nM | 920 nM | 209 nM | 50 nM | 680 nM | 90 nM | 292 nM

Source: ChEMBL document CHEMBL1137664, “Conflicting requirements of Plasmodium falciparum dihydrofolate reductase mutations conferring resistance to pyrimethamine-WR99210 combination” (Antimicrob Agents Chemother, 2007)
